The values below come from publication PMC3346932 (Molecular Imaging and Biology, 2011).

Read-outs that look alike come from different tables or passages of the source. Where a SMILES comes first, the peptide text is derived from it. Bridges are numbered along the chain shown (N, C = ends). Where no end group is shown, it is not given here. The star is where a group is joined. IRDye800CW = CC1(C)C(/C=C/C2=C(Oc3ccc(S(=O)(=O)O)cc3)C(=C/C=C3/N(CCCCS(=O)(=O)O)c4ccc(S(=O)(=O)O)cc4C3(C)C)/CCC2)=[N+](CCCCCC(=O)*)c2ccc(S(=O)(=O)[O-])cc21

By logP is commonly meant a log measure of how a compound divides between an organic and an aqueous phase. Low values mean lower lipophilicity, high ones higher lipophilicity. Usually Kd stands for the concentration at which binding is half-saturated.

Series [1] deals with inguinal lymph node of C57BL/6 mice. Nature of the series: lymphatic clearance from inguinal lymph node, NIR fluorescence imaging. Type of series: in vivo, mouse. The settings on record: for percent of maximal fluorescence intensity retained over the study period: intradermal, 0–50 min, normalized to maximum. The method, boiled down: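 C57BL/6 mice were induced with 2–3% isoflurane and kept under <1% for 50 min at 37°. […] A region near the inguinal node was imaged at 200 ms/frame at 0.5, 2.5, 15, 30 and 50 min. Signal was normalized to each agent's maximum node intensity; Student's t test, α = 0.05.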

The conditions of series [2]: ref [27], cited from earlier work.
The conditions of series [3]: reference standard; ref [53]; cited from earlier work.
Series [4] can be described thus: HPLC degradation study of ICG in saline. Type of series: physicochemical. As to conditions: 100 μg/mL ICG in saline, by 25 h.
In series [5] the test system is lymphatic vasculature of C57BL/6 mice. Nature of the series: in vivo NIR fluorescence lymphatic imaging. On the set-up: species or system mouse. The settings on record: intradermal 20 μL of 500 μM ICG or 100 μM cABD-IRDye800. The method, boiled down:
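Shaved female C57BL/6 mice, 6–7 weeks old, under 2–3% isoflurane on a 37° heating pad (~30 min per animal). Intradermal injection at the tail base, with the injection site taped over. Illumination by a 785 nm laser diode (80 mW) expanded to an ~8 cm area. EMCCD capture through an 830 nm bandpass filter at 200 ms per frame. Mice monitored during and after imaging.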

Series [6] can be described thus: water-octanol partition coefficient. Type of series: physicochemical.
Series [7] in a line: fluorescence optical properties. Type of series: physicochemical. The settings on record: 785/830 nm.
For a further series, the target named is mouse serum albumin (mouse, UniProt P07724 25-608). Briefly: SPR. On the technique in general: SPR reads the build-up and loss of mass on a sensor chip optically.

With `CC1(C)C(/C=C/C=C/C=C/C=C2\N(CCCCS(=O)(=O)O)c3ccc4ccccc4c3C2(C)C)=[N+](CCCCS(=O)(=O)[O-])c2ccc3ccccc3c21` [ICG, indocyanine green], in series [1], the “percent of maximal fluorescence intensity retained over the study period” value was “at least 80%”. Also, the half life was 14 h in series [2] (ambient temperature under normal light); “approximately 20 h” in series [2] (aqueous solution, darkness, low temperature (8°C)); 2.3 h in series [2] (aqueous solution, exposure to light at 786 nm). For the same molecule, in series [3], the known lifetime is recorded as 0.56 ns. For the same molecule, the ICG peak remaining in series [4] worked out at 30%. The degradation peak in series [4] is on record as 70%. The “adverse events during and after imaging” value in series [5] is “none”.
With `CC1(C)C(/C=C/C2=C(Oc3ccc(S(=O)(=O)O)cc3)C(=C/C=C3/N(CCCCS(=O)(=O)O)c4ccc(S(=O)(=O)[O-])cc4C3(C)C)/CCC2)=[N+](CCCCCC(=O)O)c2ccc(S(=O)(=O)O)cc21` [IRDye800], in series [1] (intradermal 20 μL of 100 μM, 50 min), the “percent of maximum fluorescence remaining at 50 min” value is given as “less than 30%”.
Turning to `CC[C@H](C)[C@H](NC(=O)[C@H](CC(C)C)NC(=O)[C@H](CCCNC(=N)N)NC(C)=O)C(=O)N[C@@H](CCC(=O)O)C(=O)N[C@@H](CC(=O)O)C(=O)N[C@H](C(=O)N[C@H]1CSSC[C@@H](C(=O)N[C@@H](CC(C)C)C(=O)N[C@@H](Cc2c[nH]c3ccccc23)C(=O)N[C@@H](CCC(=O)O)C(=O)N[C@@H](CC(=O)O)C(=O)N[C@@H](CC(=O)O)C(=O)N[C@@H](CCCCNC(=O)CCCCCN2C(=CC=C3CCCC(C=CC4=[N+](CCCCS(=O)(=O)O)c5ccc(S(=O)(=O)[O-])cc5C4(C)C)=C3Oc3ccc(S(=O)(=O)O)cc3)C(C)(C)c3cc(S(=O)(=O)O)ccc32)C(N)=O)NC(=O)CNC(=O)[C@H](Cc2c[nH]c3ccccc23)NC(=O)[C@H](CCCNC(=N)N)NC(=O)[C@@H]2CCCN2C(=O)[C@H](CC(C)C)NC1=O)[C@@H](C)CC` [cABD-IRDye800] (Ac-RLIEDICLPRWGCLWEDDK(IRDye800CW)-NH2; disulfide 7-13; N-terminus and C-terminus assumed), the “percent of maximal fluorescence intensity retained over the study period” value in series [1] is “at least 80%”. This molecule registered a logP in series [6] of -0.53. Besides, the “lifetime relative to ICG” value in series [7] worked out at 1.6 times. Besides, the “adverse events during and after imaging” value in series [5] is “none”.
Consider RLIEDICLPRWGCLWEDDK (disulfide 7-13; also: Dylight680 conjugated, site not given here) [cABD conjugated to Dylight680], for which the dissociation constant (Kd) in the series with mouse serum albumin was determined as 32 nM.
